Measurements published in ChEMBL document CHEMBL1124668, “Solid-phase synthesis of 16 potent (selective and nonselective) in vivo antagonists of oxytocin” (J Med Chem, 1989).
Starred links: 1 amine or outer side, 2 acyl side, 3 side chain; linkers in the order of their positions; H or OH if unused. Positions of bridges follow the written chain, without caps; N, C: chain ends. Non-standard residues stand in square brackets, D forms with d. Residues, ends and D or L forms follow the SMILES beside them. X1 = O=C(CC1(S[*:2])CCCCC1)[*:1]; Orn = NCCC[C@H](N)C(=O)O

Legend:
Rattus norvegicus [1] = assay: Antiantidiuretic activity in vivo in hydrated rats under ethanol anaesthesia.; format: functional, organism-based; details: Urine, read-out: pA2 (converted)
Procedure, shortened: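 Hydrated rats under ethanol anaesthesia; antagonist given iv against the USP Posterior Pituitary Reference Standard as agonist. Effective dose (nmol/kg) is the dose that cuts the response to 2x units of agonist to equal the response to 1x unit. It is estimated by interpolation on a semilog scale between doses above and below it. pA2 assumes a volume of distribution of 67 mL/kg. Where SEM is given, n ≥4 estimates.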

Rattus norvegicus [2] = assay: (§1) Antivasopressor activity in vivo in phenoxybenzamine pre-treated rats.; format: functional, organism-based; details: read-out: pA2 (converted)
Procedure, shortened: (§2)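 Rats pretreated with phenoxybenzamine, under urethane anesthesia; antagonist given iv; agonist USP Posterior Pituitary Reference Standard; read-out is pressor response. Effective dose (nmol/kg) is the dose that cuts the response to 2X units of agonist to that of 1X unit, interpolated semilogarithmically from bracketing doses. pA2 assumes a 67 mL/kg distribution volume. SEM is given where there are ≥4 independent estimates.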

Rattus norvegicus [3] = assay: Antioxytocic potencies (change in interuterine pressure) in vivo in estrogen pre-treated rats.; format: functional, organism-based; details: read-out: pA2 (converted)
Procedure, shortened: (§3)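 Rats pretreated with estrogen, under urethane anesthesia; antagonist given iv; read-out is change in integrated intrauterine pressure; agonist synthetic oxytocin. Effective dose (nmol/kg) is the dose that cuts the response to 2X units of agonist to the response to 1X unit, interpolated on a semilog scale from doses above and below it. pA2 is derived assuming a 67 mL/kg distribution volume.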

Rattus norvegicus [4] = species on record: Rattus norvegicus; assay: Antioxytoxic activity in vitro in isolated uteri from estrogen pretreated rats suspended in Mg-free Dyke-Hastings solution.; details: read-out: pA2 (converted)
Rattus norvegicus [5] = species on record: Rattus norvegicus; assay: Antioxytoxic activity in vitro in isolated uteri from estrogen pretreated rats suspended in Mg supplemented Dyke-Hastings solution.; format: functional; details: read-out: pA2 (converted)
Procedure, shortened: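 Isolated rat uterus in bath medium with Mg2+; agonist USP Posterior Pituitary Reference Standard. pA2 is the −log of the effective molar antagonist concentration that reduces the response to a dose of agonist to the response to half that dose. It is interpolated semilogarithmically from concentrations above and below it. SEM is given where there are ≥4 independent estimates.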

Rattus norvegicus [6] = assay: as §1; format: functional; procedure, shortened: as §2
Rattus norvegicus [7] = assay: Antidiuretic activity in rats as intravenous dose required for reduction of 2x agonist response to equal 1x effect in estrogen pretreated rats; format: functional, Urine
Rattus norvegicus [8] = assay: In vivo inhibition of estrogen induced changes in interuterine pressure in rats.; format: functional; procedure, shortened: as §3

| Compound | Kb (Rattus norvegicus [1]) | Kb (Rattus norvegicus [2]) | Kb (Rattus norvegicus [3]) | Kb (Rattus norvegicus [4]) | Kb (Rattus norvegicus [5]) | ED (Rattus norvegicus [6]) | ED (Rattus norvegicus [7]) | ED (Rattus norvegicus [8]) |
| --- | --- | --- | --- | --- | --- | --- | --- | --- |
| CC[C@H](C)[C@@H]1NC(=O)[C@H](Cc2ccc(OC)cc2)NC(=O)CC2(CCCCC2)SSC[C@@H](C(=O)N2CCC[C@H]2C(=O)N[C@@H](CCCN)C(=O)NCC(N)=O)NC(=O)[C@H](CC(N)=O)NC(=O)[C@H]([C@@H](C)O)NC1=O (Y(Me)ITNCP[Orn]G-NH2; linker N-5 via X1) | ~5010 nM | 141 nM | 28.2 nM | 9.55 nM | 3.89 nM |  |  |  |
| COc1ccc(C[C@H]2NC(=O)CC3(CCCCC3)SSC[C@@H](C(=O)N3CCC[C@H]3C(=O)N[C@@H](CCCN=C(N)N)C(=O)NCC(N)=O)NC(=O)[C@H](CC(N)=O)NC(=O)[C@H](C(C)C)NC(=O)[C@H](Cc3ccccc3)NC2=O)cc1 [listing 1 of 2 here] |  |  |  |  |  | 0.23 nM/kg | 1.2 nM/kg | 1.9 nM/kg |
| CCOc1ccc(C[C@H]2NC(=O)CC3(CCCCC3)SSC[C@@H](C(=O)N3CCC[C@H]3C(=O)N[C@@H](CCCCN)C(=O)NCC(N)=O)NC(=O)[C@H](CC(N)=O)NC(=O)[C@H](C(C)C)NC(=O)[C@H](Cc3ccccc3)NC2=O)cc1 ([dY](Et)FVNCPKG-NH2; linker N-5 via X1) [listing 1 of 2 here] |  |  |  |  |  | 0.48 nM/kg | 1.5 nM/kg | 1.9 nM/kg |
| COc1ccc(C[C@H]2NC(=O)CC3(CCCCC3)SSC[C@@H](C(=O)N3CC=C[C@H]3C(=O)N[C@@H](CCCN=C(N)N)C(=O)NCC(N)=O)NC(=O)[C@H](CC(N)=O)NC(=O)[C@H](C(C)C)NC(=O)[C@H](Cc3ccccc3)NC2=O)cc1 [listing 1 of 2 here] | 24.5 nM | 8.32 nM |  | 13.2 nM | 110 nM |  |  |  |
| CCOc1ccc(C[C@H]2NC(=O)CC3(CCCCC3)SSC[C@@H](C(=O)N3CCC[C@H]3C(=O)N[C@@H](CCCN=C(N)N)C(=O)NCC(N)=O)NC(=O)[C@H](CC(N)=O)NC(=O)[C@H](C(C)C)NC(=O)[C@H](Cc3ccccc3)NC2=O)cc1 ([dY](Et)FVNCPRG-NH2; linker N-5 via X1) [listing 1 of 2 here] | 15.5 nM | 6.03 nM | 33.9 nM |  |  |  |  |  |
| COc1ccc(C[C@H]2NC(=O)CC3(CCCCC3)SSC[C@@H](C(=O)N3CC=C[C@H]3C(=O)N[C@@H](CCCN=C(N)N)C(=O)NCC(N)=O)NC(=O)[C@H](CC(N)=O)NC(=O)[C@H](C(C)C)NC(=O)[C@H](Cc3ccccc3)NC2=O)cc1 [listing 2 of 2 here] |  |  |  |  |  | 0.55 nM/kg | 1.7 nM/kg | 1.17 nM/kg |
| CC[C@H](C)[C@@H]1NC(=O)[C@H](Cc2ccc(OC)cc2)NC(=O)CC2(CCCCC2)SSC[C@@H](C(=O)N2CCC[C@H]2C(=O)N[C@@H](CCCN)C(=O)NCC(N)=O)NC(=O)[C@H](CC(N)=O)NC(=O)[C@H](CCC(N)=O)NC1=O (Y(Me)IQNCP[Orn]G-NH2; linker N-5 via X1) [listing 1 of 2 here] |  |  |  |  |  | 0.8 nM/kg | 0.01 nM/kg | 4.2 nM/kg |
| CC[C@H](C)[C@@H]1NC(=O)[C@H](Cc2ccc(OC)cc2)NC(=O)CC2(CCCCC2)SSC[C@@H](C(=O)N2CCC[C@H]2C(=O)N[C@@H](CCCN)C(N)=O)NC(=O)[C@H](CC(N)=O)NC(=O)[C@H]([C@@H](C)O)NC1=O (Y(Me)ITNCP[Orn]-NH2; linker N-5 via X1) | ~1580 nM | 105 nM | 24.5 nM | 6.76 nM | 2.75 nM |  |  |  |
| COc1ccc(C[C@H]2NC(=O)CC3(CCCCC3)SSC[C@@H](C(=O)N3CCC[C@H]3C(=O)N[C@@H](CCCN=C(N)N)C(=O)NCC(N)=O)NC(=O)[C@H](CC(N)=O)NC(=O)[C@H](CCC(N)=O)NC(=O)[C@H](Cc3ccccc3)NC2=O)cc1 [listing 1 of 2 here] |  |  |  |  |  | 0.36 nM/kg | 7.3 nM/kg | 1.3 nM/kg |
| COc1ccc(C[C@H]2NC(=O)CC3(CCCCC3)SSC[C@@H](C(=O)N3CCC[C@H]3C(=O)N[C@@H](CCCN=C(N)N)C(=O)NCC(N)=O)NC(=O)[C@H](CC(N)=O)NC(=O)[C@H](CCC(N)=O)NC(=O)[C@H](Cc3ccccc3)NC2=O)cc1 [listing 2 of 2 here] | 105 nM | 5.37 nM | 33.9 nM | 13.5 nM | 4.79 nM |  |  |  |
| CC[C@H](C)[C@@H]1NC(=O)[C@@H](Cc2ccccc2)NC(=O)CC2(CCCCC2)SSC[C@@H](C(=O)N2CCC[C@H]2C(=O)N[C@@H](CCCN=C(N)N)C(=O)NCC(N)=O)NC(=O)[C@H](CC(N)=O)NC(=O)[C@H](C(C)C)NC1=O [listing 1 of 2 here] |  |  |  |  |  | 17 nM/kg | 45 nM/kg | 2.5 nM/kg |
| CC[C@H](C)[C@@H]1NC(=O)[C@@H](Cc2ccc(OC)cc2)NC(=O)CC2(CCCCC2)SSC[C@@H](C(=O)N2CCC[C@H]2C(=O)N[C@@H](CCCN=C(N)N)C(=O)NCC(N)=O)NC(=O)[C@H](CC(N)=O)NC(=O)[C@H](C(C)C)NC1=O [listing 1 of 2 here] | 132 nM | 15.1 nM | 33.1 nM | 22.4 nM | 5.62 nM |  |  |  |
| COc1ccc(C[C@@H]2NC(=O)CC3(CCCCC3)SSC[C@@H](C(=O)N3CCC[C@H]3C(=O)N[C@@H](CCCN=C(N)N)C(=O)NCC(N)=O)NC(=O)[C@H](CC(N)=O)NC(=O)[C@H](C(C)C)NC(=O)[C@H](Cc3ccccc3)NC2=O)cc1 [listing 1 of 2 here] |  |  |  |  |  | 0.29 nM/kg | 3.1 nM/kg | 8 nM/kg |
| CC[C@H](C)[C@@H]1NC(=O)[C@@H](Cc2ccc(OC)cc2)NC(=O)CC2(CCCCC2)SSC[C@@H](C(=O)N2CCC[C@H]2C(=O)N[C@@H](CCCN=C(N)N)C(=O)NCC(N)=O)NC(=O)[C@H](CC(N)=O)NC(=O)[C@H](C(C)C)NC1=O [listing 2 of 2 here] |  |  |  |  |  | 1.1 nM/kg | 9.4 nM/kg | 2.4 nM/kg |
| CCOc1ccc(C[C@H]2NC(=O)CC3(CCCCC3)SSC[C@@H](C(=O)N3CCC[C@H]3C(=O)N[C@@H](CCCCN)C(=O)NCC(N)=O)NC(=O)[C@H](CC(N)=O)NC(=O)[C@H](C(C)C)NC(=O)[C@H](Cc3ccccc3)NC2=O)cc1 ([dY](Et)FVNCPKG-NH2; linker N-5 via X1) [listing 2 of 2 here] | 19.1 nM | 6.92 nM | 26.9 nM | 13.5 nM | 10.5 nM |  |  |  |
| CCOc1ccc(C[C@H]2NC(=O)CC3(CCCCC3)SSC[C@@H](C(=O)N3CCC[C@H]3C(=O)N[C@@H](CCCN=C(N)N)C(=O)NCC(N)=O)NC(=O)[C@H](CC(N)=O)NC(=O)[C@H](C(C)C)NC(=O)[C@H](Cc3ccccc3)NC2=O)cc1 ([dY](Et)FVNCPRG-NH2; linker N-5 via X1) [listing 2 of 2 here] |  |  |  |  |  | 0.45 nM/kg | 1.1 nM/kg | 2.6 nM/kg |
| CCOc1ccc(C[C@H]2NC(=O)CC3(CCCCC3)SSC[C@@H](C(=O)N3CCC[C@H]3C(=O)N[C@@H](CCCNC(N)=O)C(=O)NCC(N)=O)NC(=O)[C@H](CC(N)=O)NC(=O)[C@H](C(C)C)NC(=O)[C@H](Cc3ccccc3)NC2=O)cc1 [listing 1 of 2 here] |  |  |  |  |  | 0.81 nM/kg | 23 nM/kg | 1.8 nM/kg |
| COc1ccc(C[C@@H]2NC(=O)CC3(CCCCC3)SSC[C@@H](C(=O)N3CCC[C@H]3C(=O)N[C@@H](CCCN=C(N)N)C(=O)NCC(N)=O)NC(=O)[C@H](CC(N)=O)NC(=O)[C@H](C(C)C)NC(=O)[C@H](Cc3ccccc3)NC2=O)cc1 [listing 2 of 2 here] | 44.7 nM |  | 115 nM | 4.37 nM | 13.5 nM |  |  |  |
| CC[C@H](C)[C@@H]1NC(=O)[C@H](Cc2ccc(OC)cc2)NC(=O)CC2(CCCCC2)SSC[C@@H](C(=O)N2CCC[C@H]2C(=O)N[C@@H](CCCN)C(=O)O)NC(=O)[C@H](CC(N)=O)NC(=O)[C@H]([C@@H](C)O)NC1=O (Y(Me)ITNCP[Orn]-OH; linker N-5 via X1) | ~5010 nM | 331 nM | 20.4 nM | 12.9 nM | 5.75 nM |  |  |  |
| CC[C@H](C)[C@@H]1NC(=O)[C@@H](Cc2ccccc2)NC(=O)CC2(CCCCC2)SSC[C@@H](C(=O)N2CCC[C@H]2C(=O)N[C@@H](CCCN=C(N)N)C(=O)NCC(N)=O)NC(=O)[C@H](CC(N)=O)NC(=O)[C@H](C(C)C)NC1=O [listing 2 of 2 here] | 617 nM | 229 nM | 34.7 nM | 12.9 nM | 5.62 nM |  |  |  |
| COc1ccc(C[C@H]2NC(=O)CC3(CCCCC3)SSC[C@@H](C(=O)N3CCC[C@H]3C(=O)N[C@@H](CCCN=C(N)N)C(=O)NCC(N)=O)NC(=O)[C@H](CC(N)=O)NC(=O)[C@H](C(C)C)NC(=O)[C@H](Cc3ccccc3)NC2=O)cc1 [listing 2 of 2 here] | 17 nM | 3.31 nM | 26.9 nM | 11 nM | 14.8 nM |  |  |  |
| CCOc1ccc(C[C@H]2NC(=O)CC3(CCCCC3)SSC[C@@H](C(=O)N3CCC[C@H]3C(=O)N[C@@H](CCCNC(N)=O)C(=O)NCC(N)=O)NC(=O)[C@H](CC(N)=O)NC(=O)[C@H](C(C)C)NC(=O)[C@H](Cc3ccccc3)NC2=O)cc1 [listing 2 of 2 here] | 309 nM | 11.7 nM | 25.7 nM | 2.45 nM | 14.8 nM |  |  |  |
| CC[C@H](C)[C@@H]1NC(=O)[C@H](Cc2ccc(OC)cc2)NC(=O)CC2(CCCCC2)SSC[C@@H](C(=O)N2CCC[C@H]2C(=O)N[C@@H](CCCN)C(=O)NCC(N)=O)NC(=O)[C@H](CC(N)=O)NC(=O)[C@H](CCC(N)=O)NC1=O (Y(Me)IQNCP[Orn]G-NH2; linker N-5 via X1) [listing 2 of 2 here] |  | 11 nM | 42.7 nM | 3.02 nM | 13.2 nM |  |  |  |
